Laboratory results from ChEMBL document CHEMBL3817728, “Synthesis, Evaluation, and Mechanism Study of Novel Indole-Chalcone Derivatives Exerting Effective Antitumor Activity Through Microtubule Destabilization in Vitro and in Vivo” (J Med Chem, 2016).
Calls of active or inactive are those of the source. The rule behind the calls is not given here.

Experiments:
[1] = tested on: A549; assay: Induction of apoptosis in human A549 cells assessed as necrotic cells at 1 nM after 48 hrs by annexin V-FITC/propidium iodide staining-based flow cytometric method (reference value: 0.01%); type: functional
[2] = Metabolic stability in Sprague-Dawley rat liver microsomes assessed as compound remaining at 150 mins in presence of NADPH regenerating system by HPLC method; type: ADME; conditions: read-out: Stability
Method in brief: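 Rat liver microsomes incubated with compound at 37 ℃ for indicated times in buffer containing NADPH regenerating system; residual parent determined by HPLC.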

[3] = tested on: Mus musculus; assay: Toxicity in BALB/c nude mouse xenografted with human A549 cells assessed as loss of body weight at 30 mg/kg, ip administered every other day for 1 month measured every other day post dose relative to vehicle-treated control; type: organism-based; conditions: in vivo
[4] = tested on: A549; assay: Disruption of microtubule network in human A549 cells assessed as multipolarization of spindle at 10 nM after 24 hrs by Hoechst 33342 staining-based laser scanning confocal microscopic analysis; type: cell-based
Method in brief: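 A549 cells plated in confocal dishes and incubated with compound for 24 h. Cells were then fixed and stained, and microtubule and spindle organization was imaged by laser confocal microscopy. Experiments done five times; representative results shown.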

[5] = molecular target: Tubulin (Sus scrofa) (UniProt P02554+P02550); assay: Inhibition of [3H]-colchicine binding to porcine brain tubulin at 1 uM relative to control
Method in brief: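 Competition with [3H]colchicine at 5 μM; test agents at 5 or 1 μM. Mean ± SD of at least three independent experiments.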

[6] = Cytotoxicity against human MCF10A cells assessed as growth inhibition after 48 hrs by MTT assay; type: cell-based; conditions: MCF-10A
Method in brief: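 Non-tumorigenic cells given 48 h compound exposure, and viability read by MTT. IC50 is mean ± SE from dose-response curves of at least three independent experiments. HUVECs were kept quiescent in endothelial cell medium with 0.5% fetal calf serum and no growth factor.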

[7] = tested on: HCT-8; assay: Resistance index, ratio of IC50 for human HCT8/VCT cells to IC50 for human HCT8 cells; type: functional
[8] = tested on: A549; assay: Induction of apoptosis in human A549 cells assessed as early apoptotic cells at 1 nM after 24 hrs by annexin V-FITC/propidium iodide staining-based flow cytometric method (reference value: 1.07%); type: functional
[9] = tested on: A549; assay: Induction of apoptosis in human A549 cells assessed as early apoptotic cells at 3 nM after 24 hrs by annexin V-FITC/propidium iodide staining-based flow cytometric method (reference value: 1.07%); type: functional
[10] = tested on: A549; assay: Induction of apoptosis in human A549 cells assessed as viable cells at 10 nM after 24 hrs by annexin V-FITC/propidium iodide staining-based flow cytometric method (reference value: 98.9%); type: functional; conditions: A549, 24 h, read-out: Activity
Method in brief: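 A549 cells exposed 24 h or 48 h at indicated concentrations, then trypsinized, harvested and stained with Annexin V-FITC and PI; flow cytometry quadrants scored as necrotic (upper left), late apoptotic (upper right), live (bottom left) and early apoptotic (bottom right). Five independent experiments, representative shown.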

Tubulin (Sus scrofa), sequence (P02550 whole entry, looked up): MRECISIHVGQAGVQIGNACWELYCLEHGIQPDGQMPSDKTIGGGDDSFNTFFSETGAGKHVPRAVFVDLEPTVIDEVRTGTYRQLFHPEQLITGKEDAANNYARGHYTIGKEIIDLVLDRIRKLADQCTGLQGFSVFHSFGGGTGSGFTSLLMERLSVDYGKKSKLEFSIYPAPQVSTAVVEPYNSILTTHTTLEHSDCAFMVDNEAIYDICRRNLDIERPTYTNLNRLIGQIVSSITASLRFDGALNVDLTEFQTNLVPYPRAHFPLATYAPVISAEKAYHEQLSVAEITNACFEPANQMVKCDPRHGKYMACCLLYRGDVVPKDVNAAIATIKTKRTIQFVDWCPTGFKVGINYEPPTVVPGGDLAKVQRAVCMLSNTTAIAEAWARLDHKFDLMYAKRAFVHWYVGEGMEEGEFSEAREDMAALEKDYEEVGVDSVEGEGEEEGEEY
Tubulin (Sus scrofa), sequence (P02554 whole entry, looked up): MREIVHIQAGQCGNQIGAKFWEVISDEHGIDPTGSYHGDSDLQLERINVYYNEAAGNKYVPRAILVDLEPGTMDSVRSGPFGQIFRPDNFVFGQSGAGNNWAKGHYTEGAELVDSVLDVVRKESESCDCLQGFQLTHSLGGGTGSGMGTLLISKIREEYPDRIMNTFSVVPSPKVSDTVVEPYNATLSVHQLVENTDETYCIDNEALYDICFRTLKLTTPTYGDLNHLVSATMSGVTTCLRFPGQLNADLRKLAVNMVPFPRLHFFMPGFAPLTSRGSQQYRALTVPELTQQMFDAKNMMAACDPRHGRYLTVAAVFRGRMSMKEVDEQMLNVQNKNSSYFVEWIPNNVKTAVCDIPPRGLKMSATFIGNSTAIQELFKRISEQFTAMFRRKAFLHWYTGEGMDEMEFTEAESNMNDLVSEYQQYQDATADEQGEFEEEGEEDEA

## COc1ccc2c(/C=C(\C)C(=O)c3cc(OC)c(OC)c(OC)c3)c[nH]c2c1
[1]
  Activity: 1.52%
[2]
  remaining at 2.5 h: 54.1%
[3]
  Activity: Non-toxic
[4]
  Activity: Active
[5]
  inhibition: 82%
[6]
  IC50: 2.67 µM
[7]
  Ratio IC50: 0.42
[8]
  Activity: 12.8%
[9]
  Activity: 28.6%
[10]
  viability at 0.01 µM: 60.4%
